The text below walks through data of ChEMBL document CHEMBL5046287 (J Med Chem, 2022).

Data set [1] deals with T1, Aldehyde dehydrogenase, dimeric NADP-preferring (Homo sapiens, UniProt P30838).
T1 sequence (P30838 whole entry): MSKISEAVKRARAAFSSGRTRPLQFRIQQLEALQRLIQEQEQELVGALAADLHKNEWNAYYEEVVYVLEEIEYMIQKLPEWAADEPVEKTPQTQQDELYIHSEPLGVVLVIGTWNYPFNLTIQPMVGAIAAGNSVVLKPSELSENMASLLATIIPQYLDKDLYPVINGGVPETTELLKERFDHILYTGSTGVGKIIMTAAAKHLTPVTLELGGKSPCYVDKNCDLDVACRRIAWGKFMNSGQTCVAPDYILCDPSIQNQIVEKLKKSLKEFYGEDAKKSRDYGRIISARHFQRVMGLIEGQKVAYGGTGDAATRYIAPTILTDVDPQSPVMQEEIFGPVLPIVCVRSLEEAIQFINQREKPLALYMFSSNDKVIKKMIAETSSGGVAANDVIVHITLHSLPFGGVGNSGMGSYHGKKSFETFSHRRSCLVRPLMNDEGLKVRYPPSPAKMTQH
In words: Substrate activity at N-terminal-His6 tagged recombinant human ALDH3A1 at 10 uM […] by fluorimetric analysis relative to 4-NBA. Type of data set: ADME. The gist of the method:
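Compound at 10 μM used as substrate in place of 4-NBA. Buffer 50 mM Tris–HCl, 5 mM DTT, pH 8.0, with 1 mM NADP+. NADPH fluorescence (ex 340/em 460 nm). Activity given as % of that with 10 μM 4-NBA; mean ± SE.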

Data set [2] relates to H488. The data set can be described thus: Cytotoxicity against human H488/14 RM cells assessed as reduction in cell viability incubated for 72 hrs by AlamarBlue staining based analysis. Type of data set: functional. Conditions: dose 50-200 µM. The gist of the method:
(§1)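 Primary prostate epithelial cells (cancer from radical prostatectomy, BPH from transurethral resection) plated 5000 cells/well in SCM for 24 h at 37 °C, 5% CO2, then given inhibitor alone at 50 or 200 μM (200 mM DMSO stocks) for 72 h. Alamar Blue at 10% of volume for 1–4 h. Viability is % of DMSO control; triplicate, mean.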

Data set [3] concerns H568. In words: Cytotoxicity against human H568/15 RM cells assessed as reduction in cell viability at 50 to 200 uM incubated for 72 hrs in presence of docetaxel by AlamarBlue staining based analysis. The data set is classed as functional. Conditions: dose 50-200 µM. The gist of the method: (§2)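 Primary prostate epithelial cells (radical prostatectomy cancer or transurethral resection BPH) seeded at 5000 cells/well in SCM, 24 h at 37 °C, 5% CO2. Treated with inhibitor at 50 or 200 μM plus 1 nM docetaxel (DMSO stocks 200 mM) for 72 h. Alamar Blue added at 10% volume, 1–4 h at 37 °C. Viability is % of DMSO-treated control; triplicate, mean; paired two-tailed t-test.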
(In general: The colour change of resazurin is a common sign of viable cells or microbes.)

Data set [4] deals with H415. The data set can be described thus: Cytotoxicity against human H415/15 cells assessed as reduction in cell viability at 50 to 200 uM incubated for 72 hrs in presence of docetaxel by AlamarBlue staining based analysis. The data set is classed as functional. Conditions: dose 50-200 µM. The gist of the method:
as §2

The target of data set [5] is T2, Aldehyde dehydrogenase, dimeric NADP-preferring (Homo sapiens) (UniProt P30838).
T2 sequence (whole entry): T1 sequence (P30838 whole entry)
In words: Inhibition of N-terminal-His6 tagged recombinant human ALDH3A1 assessed as remaining enzyme activity by measuring fluorescence of NADPH using 4-NBA and NADP+ as substrate at 10 uM by fluorimetric analysis relative to control. The gist of the method:
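Single-point screen at 10 μM inhibitor, 1% DMSO final. Enzyme in 50 mM Tris–HCl, 5 mM DTT, pH 8.0, with 1 mM NADP+ and 4-NBA at 31 and 250 μM. NADPH fluorescence (ex 340/em 460 nm) or absorbance at 340 nm. Enzyme kept 50–100-fold below substrate; result is % remaining activity.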

The subject of data set [6] is H431. In words: Cytotoxicity against human H431/14 LM cells assessed as reduction in cell viability at 50 to 200 uM incubated for 72 hrs in presence of docetaxel by AlamarBlue staining based analysis. Type of data set: functional. Conditions: dose 50-200 µM. The gist of the method: as §2
Data set [7] deals with H488. The data set can be described thus: Cytotoxicity against human H488/14 RM cells assessed as reduction in cell viability at 50 to 200 uM incubated for 72 hrs in presence of docetaxel by AlamarBlue staining based analysis. The settings on record: dose 50-200 µM. The data set is classed as functional. The gist of the method:
as §2

The test system of data set [8] is H517. In words: Cytotoxicity against human H517/15 RM cells assessed as reduction in cell viability incubated for 72 hrs by AlamarBlue staining based analysis. Type of data set: functional. Conditions: dose 50-200 µM. Summed up:
as §1

The subject of data set [9] is H517. The data set can be described thus: Cytotoxicity against human H517/15 RM cells assessed as reduction in cell viability at 50 to 200 uM incubated for 72 hrs in presence of docetaxel by AlamarBlue staining based analysis. Type of data set: functional. Conditions: dose 50-200 µM. Summed up:
as §2

Data set [10] deals with H568. The data set can be described thus: Cytotoxicity against human H568/15 RM cells assessed as reduction in cell viability incubated for 72 hrs by AlamarBlue staining based analysis. Conditions: dose 50-200 µM. Type of data set: functional. Summed up:
as §1

The target in data set [11] is T3, Aldehyde dehydrogenase 1A1 (Homo sapiens, UniProt P00352).
T3 sequence (P00352 whole entry): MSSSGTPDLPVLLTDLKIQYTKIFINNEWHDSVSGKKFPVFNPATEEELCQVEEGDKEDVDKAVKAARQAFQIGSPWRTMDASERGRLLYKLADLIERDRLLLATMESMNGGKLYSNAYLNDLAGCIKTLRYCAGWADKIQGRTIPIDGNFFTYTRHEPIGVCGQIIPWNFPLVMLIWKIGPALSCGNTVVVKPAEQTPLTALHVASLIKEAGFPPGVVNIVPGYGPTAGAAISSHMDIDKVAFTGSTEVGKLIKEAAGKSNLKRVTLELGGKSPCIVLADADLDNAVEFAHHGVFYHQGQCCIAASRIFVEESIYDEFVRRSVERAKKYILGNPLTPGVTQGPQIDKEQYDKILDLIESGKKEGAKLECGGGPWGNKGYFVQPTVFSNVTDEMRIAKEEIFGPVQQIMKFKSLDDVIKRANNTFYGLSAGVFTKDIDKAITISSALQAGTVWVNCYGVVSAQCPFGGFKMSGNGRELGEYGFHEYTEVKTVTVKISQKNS
The data set can be described thus: Substrate activity at N-terminal-His6 tagged recombinant human ALDH1A1 at 10 uM […] by fluorimetric analysis relative to hexanal. The data set is classed as ADME. The gist of the method:
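Compound at 10 μM used as substrate in place of hexanal. Buffer 50 mM HEPES, 0.5 mM EDTA, 0.5 mM DTT, pH 8.0, with 500 μM NAD+. NADH fluorescence (ex 340/em 460 nm). Activity given as % of that with 10 μM hexanal; mean ± SE.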

For data set [12], the system named is H415. The data set can be described thus: Cytotoxicity against human H415/15 cells assessed as reduction in cell viability incubated for 72 hrs by AlamarBlue staining based analysis. The data set is classed as functional. The settings on record: dose 50-200 µM. Summed up: as §1
The test system of data set [13] is H431. In words: Cytotoxicity against human H431/14 LM cells assessed as reduction in cell viability incubated for 72 hrs by AlamarBlue staining based analysis. Type of data set: functional. The settings on record: dose 50-200 µM. The gist of the method:
as §1

Data set [14] relates to DU-145. In words: Antiproliferative activity against human DU145 cells expressing ALDH1A1 assessed as reduction in cell survival measured after 96 hrs by MTT assay. The data set is classed as functional, cell-based. Conditions: DU-145, 96 h. The gist of the method:
(§3)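 Adherent prostate cancer cells seeded in 96-well plates, left overnight at 37 °C, 5% CO2, 100% humidity, then exposed to compounds at 12.5–200 μM for 96 h. Read-out: MTT (0.5 mg/mL) added for 4 h at 37 °C, formazan dissolved in DMSO, absorbance at 540 nm. IC50 from five-dose screen.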
For orientation: Tetrazolium assays rely on reduction of a dye to a coloured formazan, in cell work by metabolically active cells.

Data set [15] concerns PC-3. The data set can be described thus: Antiproliferative activity against human PC-3 cells expressing ALDH1A1 and ALDH3A1 assessed as reduction in cell survival measured after 96 hrs by MTT assay. The data set is classed as functional, cell-based. Conditions: PC-3, 96 h. The gist of the method:
as §3

Data set [16] has as its system LNCaP. In words: Antiproliferative activity against human LNCaP cells expressing ALDH1A3 assessed as reduction in cell survival measured after 96 hrs by MTT assay. Type of data set: functional, cell-based. The gist of the method: as §3
In data set [17] the target is T2, Aldehyde dehydrogenase, dimeric NADP-preferring (Homo sapiens). The data set can be described thus: Inhibition of N-terminal-His6 tagged recombinant human ALDH3A1 using 4-NBA as substrate in absence of NADP+ by fluorimetric analysis. Summed up: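 The standard 5-min preincubation of enzyme with inhibitor was run without NADP+, and compared with preincubation including cofactor. Fluorimetric NADPH read-out; mean ± SE.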

The structures appear in SMILES notation. pIC50: −log10 of the molar value. The source made the active and inactive calls. The calls are words filed in the database; no cut-off is given here.

Turning to `CCCN(CCC)c1ccc(C=O)cc1Br`, the Activity in [1] is under 5%; in data set [2], “Dose-Dependent Effect”; in data set [5] it was under 15%; in data set [8] it was “Dose-Dependent Effect”; in data set [10], “Dose-Dependent Effect”; in data set [11], 3.14%. The Activity result in [12] and in [13] was “Dose-Dependent Effect” throughout. Also, the result in data set [3], in [4], in data set [6], in data set [7] and in data set [9] was Active.

By pIC50 is commonly meant the negative decadic logarithm of the IC50, by convention in mol/L. On to `CCCN(CCC)c1ccc(C=O)cc1C`, for which the pIC50 in [14] was 3.99; in [15], 3.97; in data set [16] it was 4.21. For the same compound, the Activity in data set [5] was under 15%.

As for `CCN(CC)c1ccc(C=O)cc1`, the Activity result in [2], in data set [8], in [10], in data set [12] and in data set [13] was “Dose-Dependent Effect” each time.

In the case of `CCCN(CCC)c1ccc(C=O)cc1[N+](=O)[O-]`, the Activity entry in data set [2] is “Dose-Dependent Effect”; in [5], under 15%; in [8], “Dose-Dependent Effect”; in data set [10] it was “Dose-Dependent Effect”; in data set [12], “Dose-Dependent Effect”; in data set [13], “Dose-Dependent Effect”. Further, the result in data set [3], in data set [4], in data set [6], in data set [7] and in [9] was Active. Also, the inhibition entry in data set [17] is “Active”.

In the case of `CCCN(CCC)c1ccc(C=O)cc1Cl`, the Activity in data set [5] is under 15%.

Take `CCCN(CCC)c1ccc(C=O)cc1`: in data set [5], the Activity is under 15%.

Consider `CCCN(CCC)c1ccc(C=O)cc1OC`, for which the results for the pIC50 in data set [14], in data set [15] and in data set [16] were 4.15, 4.12 and 4.30, respectively.
